Assay: Cytotoxicity in HFF cells after 72 hrs by trypan blue exclusion assay
Format: cell-based
Details: human
In short: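 Human normal fibroblasts, 2 × 10⁵ per well, seeded in RPMI 1640 with 10% fetal calf serum plus penicillin and streptomycin at 37 °C under CO₂. Compound added after 24 h. Living cells counted at 72 h by trypan blue exclusion, expressed as percent of control proliferation; GI50 derived.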

## CCCCOc1ccc(NC(=O)n2nc(N)c3cc(N)ccc32)cc1
  GI50 at 72 h: 32 µM

From ChEMBL document CHEMBL1649392, “Synthesis of substituted 3-amino-N-phenyl-1H-indazole-1-carboxamides endowed with antiproliferative activity” (Eur J Med Chem, 2011)
